The subject of series [1] is Colletotrichum lagenaria. Put plainly: Fungicidal activity against Colletotrichum lagenaria at 50 ug/ml by growth inhibition method. It is filed as functional. Conditions: read-out: GI. Put shortly: (§1)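 Mycelial growth inhibition on potato dextrose agar. The panel covered Alternaria solani, Botrytis cinerea, Cercospora arachidicola, C. beticola, Colletotrichum lagenarium, Fusarium oxysporum, Gibberella zeae, Puccinia triticina, Phytophthora infestans, Physalospora piricola, Pellicularia sasakii and Rhizoctonia solani.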

The test system of series [2] is Tobacco mosaic virus. The series is described as follows: In vitro antiviral activity against Tobacco mosaic virus (TMV) infected tobacco leaves at 200 ug/ml. In kind it is functional.
In series [3] the test system is Nicotiana tabacum. Put plainly: Phytotoxicity against Nicotiana tabacum (tobacco) plant. It is filed as organism-based. Conditions: in vivo.
Series [4] deals with Mycosphaerella arachidis. The series is described as follows: Fungicidal activity against Mycosphaerella arachidis at 50 ug/ml by growth inhibition method. In kind it is functional. The note with it: read-out: GI. Put shortly: as §1
The subject of series [5] is Tobacco mosaic virus. Put plainly: In vivo antiviral activity against Tobacco mosaic virus (TMV) infected tobacco leaves assessed as curative effect at 100 ug/ml treated after viral inoculation measured at 2-3 days after viral challenge. In kind it is functional. Put shortly: (§2)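 Curative test: whole six-leaf tobacco leaves rubbed with TMV (5.88 10-2 μg/mL), dried in greenhouse, then compound smeared on upper three leaves and solvent on lower three as control. Local lesions scored 2-3 days after inoculation, three repetitions. Inhibition (%) = (CK − A)/CK × 100 on mean lesion numbers.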

The subject of series [6] is Alternaria solani. Put plainly: Fungicidal activity against Alternaria solani at 50 ug/ml by growth inhibition method. It is filed as functional. The note with it: read-out: GI. Put shortly:
as §1

Series [7] concerns Tobacco mosaic virus. Put plainly: In vivo antiviral activity against Tobacco mosaic virus (TMV) infected tobacco leaves assessed as protective effect at 100 ug/ml treated 12 hr before viral inoculation measured at 2-3 days after viral challenge. It is filed as functional. Put shortly: (§3)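 Six-leaf tobacco; compound solution smeared over whole leaves, dried in greenhouse, then after 12 h TMV (5.88 10-2 μg/mL) rubbed onto upper three leaves, with solvent on lower three leaves as control. Local lesions counted 2-3 days post-inoculation, three repetitions. Inhibition (%) = (CK − A)/CK × 100 from mean lesion numbers.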

The test system of series [8] is Tobacco mosaic virus. Put plainly: In vivo antiviral activity against Tobacco mosaic virus (TMV) infected tobacco leaves assessed as inactivation effect at 100 ug/ml co-treated with virus for 30 min before inoculation onto leaves measured at 2-3 days after viral challenge. In kind it is functional. Put shortly:
(§4)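 TMV (5.88 10-2 μg/mL) mixed with equal volume of compound solution for 30 min, then rubbed onto upper three leaves of six-leaf tobacco; solvent on lower three leaves as control. Lesions counted 2-3 days later, three repetitions. Inhibition (%) = (CK − A)/CK × 100 from mean lesion counts.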

The test system of series [9] is Tobacco mosaic virus. Put plainly: In vivo antiviral activity against Tobacco mosaic virus (TMV) infected tobacco leaves assessed as curative effect at 500 ug/ml treated after viral inoculation measured at 2-3 days after viral challenge. It is filed as functional. An outline of the steps: as §2
The subject of series [10] is Fusarium graminearum. The series is described as follows: Fungicidal activity against Fusarium graminearum at 50 ug/ml by growth inhibition method. In kind it is functional. Conditions: read-out: GI. An outline of the steps:
as §1

For series [11], the system named is Botrytis cinerea. Put plainly: Fungicidal activity against Botryotinia fuckeliana at 50 ug/ml by growth inhibition method. In kind it is functional. The note with it: read-out: GI. An outline of the steps:
as §1

Series [12] relates to Nicotiana tabacum. The series is described as follows: Induction of systemic acquired resistance activity in TMV infected-Nicotiana tabacum (tobacco) leaves at 100 ug/ml. In kind it is functional. Put shortly: (§5)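 Tobacco/TMV system used for systemic acquired resistance induction. Inhibition ratio calculated from mean lesion numbers on inoculated leaves relative to corresponding control. Tiadinil and ribavirin run as controls.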

The subject of series [13] is Botryosphaeria berengeriana. The series is described as follows: Fungicidal activity against Botryosphaeria berengeriana at 50 ug/ml by growth inhibition method. Conditions: read-out: GI. It is filed as functional. An outline of the steps:
as §1

Series [14] relates to Fusarium oxysporum. Put plainly: Fungicidal activity against Fusarium oxysporum at 50 ug/ml by growth inhibition method. In kind it is functional. Conditions: read-out: GI. Put shortly: as §1
In series [15] the test system is Nicotiana tabacum. The series is described as follows: Induction of systemic acquired resistance activity in TMV infected-Nicotiana tabacum (tobacco) leaves at 50 ug/ml. It is filed as functional. An outline of the steps: as §5
The test system of series [16] is Phytophthora infestans. The series is described as follows: Fungicidal activity against Phytophthora infestans at 50 ug/ml by growth inhibition method. It is filed as functional. Conditions: read-out: GI. An outline of the steps: as §1
Series [17] concerns Tobacco mosaic virus. The series is described as follows: In vitro antiviral activity against Tobacco mosaic virus (TMV) infected tobacco leaves at 500 ug/ml. It is filed as functional.
Series [18] relates to Thanatephorus cucumeris. Put plainly: Fungicidal activity against Thanatephorus cucumeris at 50 ug/ml by growth inhibition method. In kind it is functional. The note with it: read-out: GI. Put shortly:
as §1

Series [19] concerns Tobacco mosaic virus. Put plainly: In vivo antiviral activity against Tobacco mosaic virus (TMV) infected tobacco leaves assessed as inactivation effect at 500 ug/ml co-treated with virus for 30 min before inoculation onto leaves measured at 2-3 days after viral challenge. It is filed as functional. Put shortly:
as §4

The subject of series [20] is Cercospora beticola. Put plainly: Fungicidal activity against Cercospora beticola at 50 ug/ml by growth inhibition method. In kind it is functional. Conditions: read-out: GI. Put shortly: as §1
For series [21], the system named is Tobacco mosaic virus. Put plainly: In vivo antiviral activity against Tobacco mosaic virus (TMV) infected tobacco leaves assessed as protective effect at 500 ug/ml treated 12 hr before viral inoculation measured at 2-3 days after viral challenge. In kind it is functional. Put shortly:
as §3

A word on the inhibition: it is the relative decrease from the control value, in per cent. High values mean a response far below the control, low ones a response near the control.

The structures appear in SMILES notation.

Take `Cc1ccc(N(C(=O)c2nnsc2C)C(C(=O)NC(C)C)c2ccccc2)cc1Cl` (configuration not stated): the inhibition of growth at 50 µg/mL in series [1] is 11%; in series [4], 21%; in [6], 39%; in series [10], 13%; in series [11], 85%; in series [13], 47%. For the same compound, the inhibition of growth at 50 µg/mL in series [14] stood at 36%; in [16], 12%; in series [18], 64%; in [20], 0%. Also, in series [2], at 200 µg/mL the inhibition was 30%. For the same compound, the Activity result in series [3] is “Non-toxic”; in [5], 30%; in [7], 40%; in [8] it was 50%; in [9] it was 46%; in series [12], 41%. Besides, the Activity turned out to be 33% in series [15], 65% in [19] and 57% in [21]. Further, testing at 500 µg/mL in series [17] gave an inhibition of 43%.

Take `Cc1cccc(C(C(=O)NC(C)C)N(C(=O)c2nnsc2C)c2ccc(C)c(Cl)c2)c1` (configuration not stated): the inhibition of growth at 50 µg/mL in [1] was found to be 13%; in series [4], 38%; in [6], 44%; in [10], 37%; in [11] it was 76%; in [13], 51%. In addition, the inhibition of growth at 50 µg/mL in [14] came to 14%; in series [16] it was 8%; in series [18], 63%; in series [20], 17%. Further, testing at 200 µg/mL in [2] gave an inhibition of 18%. Besides, the Activity result in series [3] is reported as “Non-toxic”; in series [5], 33%; in [7] it was 14%; in series [8], 72%; in series [9] it was 40%; in series [12], 49%. Moreover, the Activity in [15] came out at 65%; in [19] it was 82%; in series [21] it was 48%. Further, the inhibition at 500 µg/mL in series [17] came out at 34%.

The values are drawn from ChEMBL document CHEMBL3044755, “5-Methyl-1,2,3-thiadiazoles synthesized via ugi reaction and their fungicidal and antiviral activities” (J Agric Food Chem, 2010).
